High-throughput results deposited in PubChem BioAssay by several laboratories.
An excerpt weighted towards active compounds, which were near 0.94% of everything screened.
UCH37 DUB inh = blocks the human deubiquitinase UCH37. purified proteasome/UCH37, Ub-AMC cleavage fluorescence. inhibition, % (test concentration not listed). 0.33% of 330,000 active. AID 588478;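 active means mean inhibition over replicate wells above about 20%, limit read from the data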;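 further: 0% = compound-free wells with enzyme and 100% = wells lacking proteasome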
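System: Proteasome-associated human UCH37 deubiquitinase; Input: 0.15 nM proteasome in added enzyme buffer; Also added: Ub-AMC substrate from 1 µM stock; Incubation: 30 min compound-proteasome preincubation then 25 min substrate reaction, room temperature; Detection: fluorescence, ex 355 nm, em 460 nm; Read-out: % inhibition of Ub-AMC cleavage fluorescence; Benchmarks: no-proteasome and no-compound wells.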
CTSL1 counter = counter-screen for PFM18AAP inhibitors: inhibitors of F. hepatica cathepsin L1; inhibition, % at 5.96 µM; AID 1906; 0.49% of 300,000 active; recombinant F. hepatica cathepsin L1, Z-Leu-Arg-MCA fluorescence;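 active means inhibition above the mean of all tested compounds plus 3 SD, set per screening campaign, cut at about 17% in these data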;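 further: 0% = plate median of test compound wells and 100% = 1 µM Z-Phe-Ala-diazomethylketone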
PKA-R1A act = activators of PKA-R1A complex. AID 504707. 0.083% of 340,000 active. PKA-R1A dissociation, Cy5-IP20 fluorescence polarization; scaled: DMSO 0%, 113 µM cGMP 100%. activation, % at 11.4 µM;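 active means percent activation above the mean of all tested compounds plus 3 SD, cut at about 19% in these data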;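 further: higher means more PKAc released from R1A so a rise in polarization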
aDG glyco act = increases alpha dystroglycan glycosylation; Pro5-aDG cells, alpha-DG glycosylation AlphaScreen (IIH6); 0% Pro5, 100% B10-LARGE cell signal; activation, % at 10 µM; 0.22% of 360,000 active; AID 624168;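 active means activation of at least 8% versus controls, or a plate z-score of at least 8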;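 further: Pro5 are CHO cells carrying HIG-tagged alpha-DG that lacks glycosylation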
PKA-R2B act = PKA-R2B complex activation | AID 504700 | P22694+P31323 | activation, % at 11.4 µM | 0.079% of 340,000 active | PKA-R2B holoenzyme dissociation, Cy5-IP20 fluorescence polarization; R2B truncated from residue 108, S112A mutant; 0% DMSO only, 100% 113 µM cGMP;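 active means activation above a cutoff set at the mean over all compounds plus 3 SD, cut at about 18% in these data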;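 further: higher means more holoenzyme dissociation and a rise in polarization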
Target sequence (P31323 whole entry, looked up, other chains not shown, the tested form may be a part): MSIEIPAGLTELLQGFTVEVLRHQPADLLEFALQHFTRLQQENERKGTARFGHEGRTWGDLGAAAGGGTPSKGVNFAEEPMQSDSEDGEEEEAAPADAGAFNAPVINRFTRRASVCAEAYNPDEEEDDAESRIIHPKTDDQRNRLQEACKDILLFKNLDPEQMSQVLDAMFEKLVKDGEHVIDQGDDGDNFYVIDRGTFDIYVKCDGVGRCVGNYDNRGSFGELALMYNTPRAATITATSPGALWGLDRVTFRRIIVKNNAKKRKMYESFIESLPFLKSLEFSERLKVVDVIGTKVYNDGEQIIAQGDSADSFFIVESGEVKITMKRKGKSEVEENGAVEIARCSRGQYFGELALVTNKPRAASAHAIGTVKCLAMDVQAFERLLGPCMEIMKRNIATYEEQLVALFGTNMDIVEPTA
The depositor's hits bear a star; x = no result given.

SMILES | UCH37 DUB inh | CTSL1 counter | PKA-R1A act | aDG glyco act | PKA-R2B act
Cc1nn(-c2ccccc2)c(N2CCCC2)c1C=NNc1ccc(S(N)(=O)=O)cc1[N+](=O)[O-] | 7 | x | x | x | x
CC(/C=C/c1ccc(N(C)C)cc1)=N\N=C(/N)SC1CC(=O)N(c2ccc(C(=O)O)cc2)C1=O (centres undefined) | x | 22* | 0 | 0 | -13
O=C(CCl)Nc1c(C(=O)Nc2ccc3c(c2)OCCO3)oc2ccccc12 | 0 | 58* | -8 | 0 | 3
O=C(CC12CC3CC(CC(C3)C1)C2)NCc1ccncc1 | 0 | 17* | -3 | 0 | 0
Cc1ccc(S(=O)(=O)N[C@@H](Cc2ccccc2)C(=O)CCl)cc1 | x | 70* | -7 | 0 | 5
O=C(Cn1c2ccccc2c(=O)c2ccccc21)NN=Cc1cc([N+](=O)[O-])ccc1N1CCCCCC1 | 8 | x | x | x | x
COC(CN(C(=O)CCl)C(C(=O)NC1CCCCC1)c1ccc(C)cc1)OC (centres undefined) | 2 | 78* | -9 | 0 | 5
CN=CC1=C(O)c2ccccc2C1=O | 7 | 2 | -2 | 0 | -3
O=C(CCC(=O)Nc1ccccc1Cl)NN=Cc1ccccc1 | 3 | x | x | x | x
CCC(Nc1ccc(OC)cc1)C(=O)NN=Cc1ccc([N+](=O)[O-])cc1 (centres undefined) | 5 | x | x | x | x
CCO/C(=C/c1sc2ccc(OC)cc2[n+]1CCCS(=O)(=O)[O-])CC | 21* | 2 | 3 | 0 | 0
CC(=O)N(C)/C=C1\Sc2ccccc2C1=O | 2 | 3 | -2 | 0 | -5
Cc1ccc(Cn2c(CN3CCOCC3)nc3c2c(=O)n(C)c(=O)n3C)cc1 | 2 | 7 | 4 | 0 | -4
Cc1nn(-c2ccccc2)c(N2CCCC2)c1/C=C1\N=C(c2ccc(OC(C)C)cc2)OC1=O | 5 | 74* | -9 | 0 | -4
COCCNC(=S)NN=C(C)c1ccc(OC(F)F)cc1 | 4 | x | x | x | x
COc1ccc(-c2noc(CCC(=O)NCc3cccnc3)n2)cc1 | 2 | 3 | -12 | 0 | -6
CN(C1=C(N2CCCCC2)C(=O)c2ccccc2C1=O)c1ccccc1 | 4 | 7 | 3 | -1 | 0
O=C(NN=C1CC(c2ccccc2)Oc2ccccc21)C1CC1 (centres undefined) | 4 | x | x | x | x
COc1ccccc1-c1ccc(Nc2ccc(C(=O)N3CCOCC3)cc2)nn1 | 5 | 18* | 1 | 0 | 4
Cc1nc(NC2CCCCC2)c2nnn(Cc3ccccc3Cl)c2n1 | 2 | 2 | 3 | 0 | -8
N#CC[C@H](Cc1ccccc1)N1CC[C@@H](NC(=O)OCc2ccccc2)CCC1=O | 23* | -4 | -4 | 0 | 0
O=C(COC(=O)CSc1ccc([N+](=O)[O-])cc1)NCc1cccs1 | 7 | 18* | 2 | 0 | -7
COC(=O)CS(=O)(=O)c1nnc([C@H](Cc2ccccc2)NC(=O)OC(C)(C)C)o1 | 3 | 24* | 2 | -1 | 8
O=C1CCN(CCCc2ccccc2)CCN1[C@H](CO)c1ccccc1 | 28* | -1 | 7 | 0 | 9
Cc1ccc(OCc2ccc(C(=O)Nc3c(C)nn(Cc4c(F)c(F)c(F)c(F)c4F)c3C)o2)c([N+](=O)[O-])c1 | 4 | 0 | -11 | 4.0* | 0
SMILES | UCH37 DUB inh | CTSL1 counter | PKA-R1A act | aDG glyco act | PKA-R2B act
CCOC(=O)c1sc(N(Cc2ccccc2)C(=O)CCl)nc1C | 5 | 22* | -19 | 0 | -3
[N-]=[N+]=CC(=O)CNC(=O)[C@@H](Cc1ccccc1)N1C(=O)c2ccccc2C1=O | 1 | 43* | -1 | 0 | 2
O=C(Nc1ccc(N2CCCCC2)cc1)c1cccnc1 | 29* | -1 | -2 | 0 | -6
CC(C)[C@H](NC(=O)C1(c2ccccc2)CCN(C(=O)OC(C)(C)C)CC1)C(=O)O | 3 | 27* | -7 | 0 | -13
CC(C)(C)c1cc[n+](C2=C([O-])c3ccccc3C(=O)/C2=N\S(=O)(=O)c2ccccc2)cc1 | 10 | 11 | x | 0 | x
COc1cc(C=NNC(=O)c2ccncc2)ccc1OCC(=O)Nc1cccc([N+](=O)[O-])c1 | 1 | x | x | x | x
CCC1CCC(C(=O)NC(C(=O)NCCN2CCOCC2)C(C)C)CC1 (centres undefined) | 2 | 30* | 4 | 0 | 17
Cc1[nH]n(-c2ccccc2)c(=O)c1C(C[N+](=O)[O-])c1ccc(F)cc1 (centres undefined) | 10 | -2 | -6 | 1 | -1
O=C(NN=Cc1cccc(OC(=O)c2cccc(Br)c2)c1)c1ccncc1 | 3 | x | x | x | x
Cc1cc(-c2ccc(N=Nc3c(S(=O)(=O)O)cc4cc(S(=O)(=O)O)cc(N)c4c3O)c(C)c2)ccc1N=Nc1c(S(=O)(=O)O)cc2cc(S(=O)(=O)O)cc(N)c2c1O | x | 27* | x | x | x
Cc1ccccc1OCC(=O)O/N=C(\N)Cc1ccc(Cl)cc1 | x | -21 | 0 | 0 | -3
COc1ccc(C(=O)Nc2cc(C(=O)c3ccccc3)c(C)oc2=O)cc1 | 2 | 18* | -9 | 0 | -3
Cc1cc(C)nc(N=C(N)Nc2cc([N+](=O)[O-])ccc2C)n1 | -1 | x | x | x | x
COc1ccc(CN2CCCCC2C(=O)Nc2ccc(OC)c(OC)c2)cc1OC (centres undefined) | -1 | 0 | 1 | 0 | 0
COc1ccc(CCNC(=O)CCS(=O)(=O)c2ccc3c(c2)CCN3C(C)=O)cc1OC | 1 | -3 | -8 | 0 | -11
O=C(CSCc1ccc(Br)cc1)NC1CC1 | 0 | 5 | 8 | 0 | 0
COc1ccccc1C(=O)NCC(=O)NN=Cc1ccncc1 | 30* | x | x | x | x
O=C(CSc1ccccn1)NCc1ccc2c(c1)OCO2 | 4 | 17* | 0 | 0 | -4
COc1ccc(C)cc1NC(=O)C(OC(=O)CNC(=O)c1cccc(F)c1)c1ccccc1 (centres undefined) | 0 | 29* | 0 | 0 | -6
CC1CN(CCc2ccccc2)C(C)CC1=NO (centres undefined) | 3 | x | x | x | x
CC(Cc1ccccc1)=NNC(=O)c1ccccn1 | 3 | x | x | x | x
CC(=O)O[C@H]1CC(C)(C)C(=C=C/C(C)=C/C=C/C(C)=C/C=C/C=C(C)/C=C/C=C(\C)C(=O)C[C@@]23O[C@]2(C)C[C@@H](O)CC3(C)C)[C@](C)(O)C1 | 1 | 34* | x | x | x
CC1(C)C=C2C(=NN(c3ccccc3)C(N)=C2C#N)CO1 | x | 109* | 4 | 0 | 2
CCOc1ccc2nc(N/C(N)=N/C(=S)Nc3cccc(OC)c3)nc(C)c2c1 | -6 | 23* | 2 | 1 | -14
Cc1oc(=O)c(NC(=O)c2cccc(Cl)c2)cc1C(=O)c1ccccc1 | -13 | 55* | -3 | 0 | 2
